Myeloid diff MLP = promotes myeloid progenitor differentiation | ER-HoxA9 myeloid progenitors, lysozyme-GFP differentiation, flow cytometry | calls only at 10 µM | 360,000 tested, 1% active | AID 624256;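 active = normalized GFP-positive differentiation at or above the plate's own cutoff, the solvent-only control mean plus 3 SD; inconclusive = no clear call, values can overlap the other calls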;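 note: cells exposed to compound for four days before flow analysis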
PP5 primary = blocks human protein phosphatase 5 activity; 320,000 tested, 0.18% active; AID 1987; purified PP5c, OMFP substrate fluorescence; inhibition, % at 6.7 µM;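 active = inhibition above the campaign's mean inhibition across all tested compounds plus 3 SD, cut at about 9.5% in these data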
NadD inh = NadD (S. aureus) enzyme inhibition. purified NadD enzyme, colorimetric absorbance read-out. inhibition, % at 20 µM. 360,000 tested, 0.78% active. AID 602399; in the data active = inhibition above about 26%
PP1 counter = PP1-alpha (human) inhibition in PP5 counter-screen; P62136; purified PP1alpha, OMFP fluorescence; inhibition, % at 6.7 µM; 320,000 tested, 0.9% active;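 active = inhibition above the mean inhibition of all tested compounds plus 3 SD, computed separately for each screening campaign, cut at about 15% in these data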
Target sequence (P62136 whole entry, looked up): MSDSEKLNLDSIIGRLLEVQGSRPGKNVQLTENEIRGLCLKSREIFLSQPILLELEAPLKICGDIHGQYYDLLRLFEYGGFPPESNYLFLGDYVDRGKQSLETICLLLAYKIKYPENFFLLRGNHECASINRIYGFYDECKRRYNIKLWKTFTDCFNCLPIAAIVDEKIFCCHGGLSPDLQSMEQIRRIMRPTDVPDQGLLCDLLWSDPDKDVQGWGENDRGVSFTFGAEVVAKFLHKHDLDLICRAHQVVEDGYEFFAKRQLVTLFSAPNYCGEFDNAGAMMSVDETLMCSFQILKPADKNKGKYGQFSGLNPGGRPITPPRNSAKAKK
core dimer inh = blocks dimerization of HCV core protein; 300,000 tested, 0.33% active; inhibition, % at 5 µM; TR-FRET GST/Flag-core106 dimerization, 1536-well;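 active = inhibition above the mean of all tested compounds plus 3 SD, set per screening campaign, cut at about 45% in these data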
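assay system = GST-tagged and Flag-tagged HCV core protein residues 1-106 | controls = unlabelled core106 and no-GST-core106 wells | incubation = compound-protein-antibody incubation 4 h at 22.5 °C | probe or stimulus = Eu donor and XL665 acceptor anti-tag antibodies | read-out = % inhibition based on acceptor/donor emission ratio | signal = TR-FRET 671 and 617 nm emission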
Fh CTSL1 inh = blocks F. hepatica cathepsin L1 in PFM18AAP counter-screen; 300,000 tested, 0.49% active; inhibition, % at 5.96 µM; recombinant F. hepatica cathepsin L1, Z-Leu-Arg-MCA fluorescence;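 active = inhibition above the mean of all tested compounds plus 3 SD, set per screening campaign, cut at about 17% in these data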
Of the large screens only hits and unclear results are named; the others gave an inactive call. A selection: hits, their analogues and other compounds. The true share with any hit is near 3.1%.

CC1(C(=O)Nc2ccc3[nH]ncc3c2)CCN1C(=O)CC(c1ccccc1)c1ccccc1 (centres undefined)	none (no result: PP5 primary, PP1 counter, core dimer inh, Fh CTSL1 inh)
c1ccc(-n2cnc3ccccc32)nc1	none
N#Cc1ccc(CSc2nnc(NC(=O)C3CC(=O)N(c4ccc5c(c4)OCCO5)C3)s2)cc1 (centres undefined)	core dimer inh 64.3
COC(=O)c1cc(NC(=O)CCc2c(C)nc3ncnn3c2C)cc(C(=O)OC)c1	Myeloid diff MLP active
COc1nc(-c2ccccc2)nnc1-c1ccccc1	none (no result: PP5 primary, PP1 counter, core dimer inh, Fh CTSL1 inh)
Cc1ccc2cc(CN(CC(C)C)S(=O)(=O)c3cccc4nonc34)c(=O)[nH]c2c1	none
COc1ccc(/C=C2\SC(=S)N(CCCC(=O)NNC(=O)c3ccccc3O)C2=O)cc1	NadD inh 38 (no result: Myeloid diff MLP)
Nc1c(C(=O)Nc2ccccc2)sc2nc3c(c(-c4ccco4)c12)CCCC3	none
O=C(c1ccccc1)N(CCO)Cc1cc2cc3c(cc2[nH]c1=O)OCCO3	none
Cc1cccc(OCCCC(=O)NC(C)C)c1	none
CCOC(=O)/C=c1\s/c(=C\c2c(OC)ccc3ccccc23)c(=O)n1CC(=O)NCC1CCCO1 (centres undefined)	Myeloid diff MLP active
O=C(CCC1CCCCC1)Nc1ccccc1O	none
COc1ccc(/C=N/NC(=O)c2cccc(NC(C)=O)c2)c(OC)c1	none
O=C1NC(=Nc2ccc3ccccc3c2)S/C1=C/c1ccco1	NadD inh 34
Cc1oc(C)c2c(=O)ccc3c(c12)OC(N)=C(C#N)C3c1ccccc1 (centres undefined)	none
Cc1ccc(-c2noc(CCC(=O)NCC3CCCO3)n2)cc1 (centres undefined)	none
CCOc1ccc(S(=O)(=O)Nc2ccc(C(=O)N/N=C(\C)c3ccc(-n4ccnc4)cc3)cc2)cc1	NadD inh 42
O=C(N/N=C/c1ccc(O)c(Br)c1)c1cc2c(ccc3ccccc32)o1	Myeloid diff MLP inconclusive, NadD inh 50 (no result: PP5 primary, PP1 counter, core dimer inh, Fh CTSL1 inh)
O=C(NC(C(=O)N/N=C/c1ccccc1)c1n[nH]c(=O)c2ccccc12)c1ccccc1 (centres undefined)	none
CCOc1ccccc1-n1c(SCC(N)=O)nnc1-c1cccnc1	none
Cc1ccc(C(=O)N/C(=C/c2ccc(-c3ccc([N+](=O)[O-])cc3)o2)C(=O)NCCCN(C)C)cc1	Myeloid diff MLP active
CCN(CC)CCNC(=O)C12CC3CC(C)(CC(C)(C3)C1)C2	none
O=C(NS(=O)(=O)N1CCCC1)C1=C(N2CCCC2)COC1=O	none (no result: core dimer inh, Fh CTSL1 inh)
Cc1ccc(S(=O)(=O)NCCC(=O)Nc2ccc(S(=O)(=O)NC(C)C)cc2)cc1	none
CSc1ccc(CN2CCC(C)(Oc3ccc4ccccc4c3)C2)cc1 (centres undefined)	Myeloid diff MLP active (no result: PP5 primary, PP1 counter, core dimer inh, Fh CTSL1 inh)
O=C(C1CCC1)N1CCc2cc(S(=O)(=O)NCC3COc4ccccc4O3)ccc21 (centres undefined)	none
C#CCN(C[C@H]1[C@H](OC(=O)NC2CC2)[C@H](OC(=O)NC2CC2)C[C@H]2C(=O)N(c3ccccc3)C(=O)[C@@H]12)S(=O)(=O)c1ccc(C)cc1	none (no result: PP5 primary, PP1 counter, core dimer inh, Fh CTSL1 inh)
COc1cc(-c2nnc(SCC(=O)N(Cc3ccccc3)C(C)(C)C)o2)cc(OC)c1OC	Myeloid diff MLP active
CCN1CCSc2ccc(C(=O)NCc3ccccc3F)cc21	Myeloid diff MLP active
Cc1ccc2cc(C(c3nnnn3C3CCCC3)N(Cc3cccnc3)Cc3ccco3)c(=O)[nH]c2c1 (centres undefined)	none
C[C@H](NC(=O)[C@H]1N2C(=O)c3ccccc3C2SC1(C)C)C(=O)N1CCN(C)CC1 (some centres undefined)	Fh CTSL1 inh 21
CC(C)(C)S(=O)(=O)N1Cc2ccc(CO)cc2[C@H]1CCO	none (no result: PP5 primary, PP1 counter, core dimer inh, Fh CTSL1 inh)
CCc1ccc(NC(=O)CCN2C(=O)c3cccnc3C2=O)cc1	none
COc1ccc2cc3c(N)nn(C(=O)c4ccccc4[N+](=O)[O-])c3nc2c1	none
CCOC(=O)N1CCC(N2Cc3cccc(C(=O)NCc4ccccn4)c3C2=O)CC1	Fh CTSL1 inh 27
Fc1cccc(-c2cc3nc(-c4ccccc4)cc(N4CCC5(CC4)OCCO5)n3n2)c1	none
COc1ccc(-c2sc3cc(OC)ccc3c2-c2ccc(OCCN3CCCCC3)cc2)cc1	Myeloid diff MLP active (no result: PP5 primary, PP1 counter, core dimer inh, Fh CTSL1 inh)
CC(C)CC(NC(=O)C(NC(=O)OC(C)(C)C)C(C)C)C(=O)N1CCCC1C(N)=O (centres undefined)	Fh CTSL1 inh 18
Cc1[nH]n(-c2nc(-c3ccc(Cl)cc3)cs2)c(=O)c1N=Nc1ccc(O)cc1	NadD inh 37 (no result: Myeloid diff MLP)
COc1ccc2cc3c(N)nn(C(=O)c4ccc(Cl)c([N+](=O)[O-])c4)c3nc2c1	core dimer inh 48
COc1cccc(CN2CCNC(=O)C2CC(=O)N(C)CC2CCOCC2)c1 (centres undefined)	none
COc1cc(NC(=O)CCc2nnc3ccc(N4CCN(c5cccc(OC)c5)CC4)nn23)cc(OC)c1	Fh CTSL1 inh 66
CN1CCN(C(=O)c2ccc3c(c2)N(Cc2ccccc2F)C(=O)c2ccccc2S3=O)CC1 (centres undefined)	none
COc1cc(CN2C(=O)C(C)ON=C2c2ccccc2F)cc(OC)c1 (centres undefined)	none (no result: PP5 primary, PP1 counter, core dimer inh, Fh CTSL1 inh)
O=C(Nc1nnc([C@@H]2C[C@H](O)[C@@H](CO)O2)s1)Nc1cccc2c1CCCC2	none (no result: PP5 primary, PP1 counter, core dimer inh, Fh CTSL1 inh)
Nc1c(C(=O)Nc2ccc(F)cc2)sc2nc(-c3ccco3)ccc12	PP1 counter 16
Cc1cc(NS(=O)(=O)c2ccc(NC(=O)COc3ccc(C#N)cc3)cc2)nc(C)n1	none (no result: PP5 primary, PP1 counter, core dimer inh, Fh CTSL1 inh)
O=C(NCCNC(=O)c1cccs1)c1ccco1	Fh CTSL1 inh 19
COc1ccc(N2CC(C(=O)Nc3nnc(SCC(=O)NCc4ccco4)s3)CC2=O)cc1 (centres undefined)	Myeloid diff MLP active
CCOC(=O)CNC(=O)COc1coc(CN2CCN(c3ccc(F)cc3)CC2)cc1=O	none
CCCCNC(=O)OC(C)CNC(=O)Oc1cccc(C)c1 (centres undefined)	Fh CTSL1 inh 26
Cc1cccc(N=C2NC(=O)/C(=C/C=C/c3ccco3)S2)c1	NadD inh 32
Cn1nc2c(c1C(=O)N1CCCC(C(=O)c3cc(F)ccc3F)C1)CCCC2 (centres undefined)	none
COc1ccc(-c2sc3ccccc3c2-c2ccc(OCCN3CCCCC3)cc2)cc1	none (no result: PP5 primary, PP1 counter, core dimer inh, Fh CTSL1 inh)
O=C(Nc1nnc(S(=O)(=O)N2CCCC2)s1)c1ccccc1Br	Fh CTSL1 inh 80.6
Cc1oc(C)c2c(=O)ccc3c(c12)OC(N)=C(C#N)C3c1ccccc1Cl (centres undefined)	Myeloid diff MLP active
O=C1C(=O)N(Cc2ccccc2)C(=O)N1CCN1C(=O)c2ccccc2C1=O	none
Cc1cc(OCc2cc(C(=O)N(C)C(C)c3ccccn3)no2)cc(C)c1Cl (centres undefined)	none
